This note sets out measurements from paper PMC12079591 (ACS Omega, 2025).

Like-named read-outs stand apart in the source and are kept apart here.

The subject of one assay is MDA-MB-231. The assay is described as follows: Cell proliferation assay. It counts as cell-based, human. The essentials:
(§1)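 Mycoplasma-negative, STR-authenticated cells were seeded at 4000−6000/well and kept overnight at 37 °C, 5% CO2. Graded test compound concentrations or solvent control were added to triplicate wells. Adherent lines were read by SRB (OD 510 nm) and suspension lines by MTT (OD 570 nm). IC50 was obtained by nonlinear regression. Results are means ± SD (n ≥ 2).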

In a further assay the test system is PC-3. Nature of the assay: Cell proliferation assay. It counts as cell-based, human. The essentials:
as §1

For a further assay, the system named is H1975. Nature of the assay: Cell proliferation assay. It counts as cell-based. The note with it: read-out: IC50 H1975; lung carcinoma; mean ± SD (n ≥ 2). In short, it runs like this: as §1
In another assay the test system is NCI-H460. Nature of the assay: Cell proliferation assay. It counts as cell-based. The note with it: read-out: IC50 NCI-H460; lung carcinoma; mean ± SD (n ≥ 2). The essentials: as §1
The subject of another assay is A-431. The assay is described as follows: Cell proliferation assay. It counts as cell-based. As to conditions: read-out: IC50 A-431; squamous cell carcinoma; mean ± SD (n ≥ 2). The essentials: as §1
The next assay has as its system HPAF-II. The assay is described as follows: Cell proliferation assay. It counts as cell-based. As to conditions: read-out: IC50 HPAF-II; pancreatic carcinoma; mean ± SD (n ≥ 2). In short, it runs like this: as §1
In another assay the test system is NUGC-3. Nature of the assay: Cell proliferation assay. It counts as cell-based. As to conditions: read-out: IC50 NUGC-3; gastric carcinoma; mean ± SD (n ≥ 2). In short, it runs like this:
as §1

The next assay deals with KATO III. Nature of the assay: Cell proliferation assay. The note with it: read-out: IC50 KATO III; gastric carcinoma; mean ± SD (n ≥ 2). It counts as cell-based. The essentials:
as §1

The next assay relates to HCT116. The assay is described as follows: Cell proliferation assay. It counts as cell-based. The note with it: read-out: IC50 HCT116; colorectal carcinoma; mean ± SD (n ≥ 2). In short, it runs like this:
as §1

Another assay relates to DOHH2. Nature of the assay: Cell proliferation assay. It counts as cell-based. As to conditions: read-out: IC50 DOHH2; diffuse large B cell lymphoma; mean ± SD (n ≥ 2). The essentials:
as §1

A further assay concerns SUDHL-4. Nature of the assay: Cell proliferation assay. It counts as cell-based. The note with it: read-out: IC50 SUDHL-4; diffuse large B cell lymphoma; mean ± SD (n ≥ 2). In short, it runs like this: as §1
The subject of the next assay is K562. The assay is described as follows: Cell proliferation assay. It counts as cell-based. In short, it runs like this:
as §1

The test system of the next assay is MV-4-11. The assay is described as follows: Cell proliferation assay. It counts as cell-based. As to conditions: read-out: IC50 MV-4-11; acute myeloid leukemia; mean ± SD (n ≥ 2). The essentials:
as §1

Another assay concerns K562/ADR. The assay is described as follows: Cell proliferation assay, multidrug-resistant K562/ADR. It counts as cell-based. The note with it: for RF (resistance factor): K562/ADR versus K562; for IC50: read-out: IC50 K562/ADR. The essentials:
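K562/ADR cells were derived from parental K562 by stepwise increases in ADR concentration. Proliferation was measured by the SRB (adherent) or MTT (suspension) method: 4000−6000 cells/well seeded overnight at 37 °C, 5% CO2, graded test compound in triplicate wells. IC50 was obtained by nonlinear regression. The resistance factor compares K562/ADR with parental K562. Results are means ± SD (n ≥ 2).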

For another assay, the system named is MDA-MB-231 cells. Nature of the assay: Cell cycle analysis by flow cytometry. It counts as cell-based, human. As to conditions: MDA-MB-231, 24 h treatment. The essentials:
(§2)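 Cells were seeded in 12-well plates overnight, then exposed to test compound for 24 h. Cells were trypsinized, washed in cold PBS and fixed overnight in 70% ethanol at −20 °C. After two PBS washes they were stained 30 min at 37 °C with 50 μg/mL propidium iodide plus 20 μg/mL RNase A. About 10,000 cells were acquired by flow cytometry. Results are means ± SD; two-tailed unpaired t test.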
For orientation: Flow cytometry measures light scatter and fluorescence of single cells or particles in a stream.

The next assay concerns PC-3 cells. The assay is described as follows: Cell cycle analysis by flow cytometry. The note with it: PC-3, 24 h treatment. It counts as cell-based, human. The essentials:
as §2

The subject of assay [1] is cyclin A2, cyclin B1, and cyclin D1. The assay is described as follows: Western blot of cell cycle-related proteins. As to conditions: MDA-MB-231 and PC-3 cells, 24 h, dose-dependent. It counts as cell-based, human. The essentials: (§3)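 MDA-MB-231 and PC-3 cells were seeded in 12-well plates overnight, then exposed to a concentration gradient of test compound. Cells were lysed in SDS sample buffer, and equal protein amounts were run on SDS-PAGE and transferred to PVDF. Membranes were probed with primary antibodies, then HRP-conjugated secondary antibodies, and detected by ECL chemiluminescence.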
(In general: A western blot detects proteins with antibodies after separation by electrophoresis.)

For assay [2], the system named is P-AKT, P-STAT3, P-STAT5, P-P38. The assay is described as follows: Western blot of JAK/STAT5, PI3K/AKT and p38 MAPK pathways. It counts as cell-based, human. As to conditions: MDA-MB-231 and PC-3 cells, 24 h, concentration-dependent. In short, it runs like this: as §3
For a further assay, the system named is MDR1. The assay is described as follows: Western blot of MDR1 in K562/ADR. The note with it: 48 h, concentration-dependent. It counts as cell-based. In short, it runs like this: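 K562 and K562/ADR cells were seeded in 12-well plates overnight and treated with a concentration gradient of test compound for 48 h. Lysates in SDS sample buffer (equal protein) were separated by SDS-PAGE and transferred to PVDF. MDR1 was probed with primary and HRP-conjugated secondary antibodies and detected by ECL.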

Where [3] appears, read: read-out: IC50 MDA-MB-231, breast carcinoma, mean ± SD (n ≥ 2).
Where [4] appears, read: read-out: IC50 PC-3, prostate carcinoma, mean ± SD (n ≥ 2).
Setting [5] is: read-out: IC50 K562, chronic myeloid leukemia, mean ± SD (n ≥ 2).
Where [6] appears, read: Homo sapiens, K562, read-out: IC50 K562.
Setting [7] is: Homo sapiens, MDA-MB-231, read-out: IC50 MDA-MB-231.
[8] abbreviates: Homo sapiens, PC-3, read-out: IC50 PC-3.

In the case of “3-(1,2-Dicarba-closo-dodecarboranyl)-4-oxo-4H-chromen-7-yl Sulfurofluoridate [Compound 1m]”, the IC50 was determined as 5.46 ± 0.61 µM in the assay with MDA-MB-231 (setting [3]); 4.99 ± 2.76 µM in the assay with PC-3 (setting [4]); 5.63 ± 0.3 µM in the assay with H1975; 3.19 ± 0.18 µM with NCI-H460; 4.86 ± 0.21 µM in the assay on A-431; 2.67 ± 0.55 µM in the assay with HPAF-II. Besides, the IC50 in the assay with NUGC-3 stood at 2.54 ± 0.37 µM; in the assay with KATO III, 3.55 ± 0.15 µM; in the assay on HCT116, 2.86 ± 0.23 µM; in the assay on DOHH2, 1.93 ± 0.12 µM; in the assay on SUDHL-4 it was 4.29 ± 0.54 µM; in the assay with K562 (setting [5]) it was 4.52 ± 0.8 µM. In addition, the IC50 was 4.52 ± 0.806 µM in the assay with K562 (read-out: IC50 K562, parental cell line, mean ± SD (n ≥ 2)); 5.45 ± 0.26 µM in the assay with MV-4-11; 3.04 ± 0.0347 µM in the assay with K562/ADR (multidrug-resistant subline, mean ± SD (n ≥ 2)). In addition, the “RF (resistance factor)” value with K562/ADR was 0.67. Besides, the “effect on cell cycle distribution” value in the assay with MDA-MB-231 cells and in the assay with PC-3 cells was “caused G0/G1 cell cycle arrest” throughout. In addition, the “expression of cyclin A2, cyclin B1, and cyclin D1” value in assay [1] is “downregulated”. For the same compound, the P-P38 expression result in [2] is “upregulating”. The “expression of P-AKT, P-STAT3, and P-STAT5” value in [2] is listed as “reduced”. Further, the “expression of MDR1” value in the assay on MDR1 is “significantly inhibited”.
As for “3-(1,2-Dicarba-closo-dodecarboranyl)-4H-chromen-4-one [Compound 1a]”, the IC50 turned out to be 75.2 ± 20.8 µM with MDA-MB-231 (setting [3]) and 66.6 ± 8.79 µM in the assay with PC-3 (setting [4]).
“3-(1,2-Dicarba-closo-dodecarboranyl)-5,7-dihydroxy-4H-chromen-4-one [Compound 1g]”: the IC50 was determined as 5.34 ± 1.03 µM with MDA-MB-231 (setting [3]); 5.14 ± 2.93 µM with PC-3 (setting [4]); 5.13 ± 1.08 µM in the assay with H1975; 5.93 ± 2.15 µM with NCI-H460; 4.84 ± 1.07 µM with A-431; 4.14 ± 0.93 µM with HPAF-II. Also, the IC50 in the assay with NUGC-3 stood at 4.79 ± 0.44 µM; in the assay with KATO III it was 5.02 ± 0.38 µM; in the assay with HCT116 it was 4.21 ± 0.11 µM; in the assay on DOHH2 it was 5.23 ± 0.62 µM; in the assay on SUDHL-4, 6.16 ± 0.34 µM; in the assay on K562 (setting [5]), 7 ± 0.27 µM. The IC50 with MV-4-11 is 5.65 ± 0.02 µM.
Regarding “3-(1,2-Dicarba-closo-dodecarboranyl)-5,7-dimethoxy-4H-chromen-4-one [Compound 1e]”, the IC50 amounted to 55.8 ± 6.71 µM with MDA-MB-231 (setting [3]) and 53.1 ± 0.73 µM in the assay with PC-3 (setting [4]).
As for “3-(1,2-Dicarba-closo-dodecarboranyl)-5-hydroxy-7-methoxy-4H-chromen-4-one [Compound 1f]”, the IC50 with MDA-MB-231 (setting [3]) and in the assay with PC-3 (setting [4]) was greater than 100 µM in each case.
For the compound “3-(1,2-Dicarba-closo-dodecarboranyl)-7-methoxy-2H-chromene [Compound 1j]”, the IC50 in the assay with MDA-MB-231 (setting [3]) was 16 ± 0.16 µM; in the assay with PC-3 (setting [4]), 10.9 ± 3.31 µM.
The like results for “3-(1,2-Dicarba-closo-dodecarboranyl)-7-methoxy-4H-chromen-4-one [Compound 1b]” were, in that order, 47.5 ± 7.39 µM and 54.7 ± 6.26 µM.
For “3-(1,2-Dicarba-closo-dodecarboranyl)-7-methoxychroman-4-ol [Compound 1h]”, the IC50 with MDA-MB-231 (setting [3]) is 14.6 ± 1.58 µM; with PC-3 (setting [4]), 13.5 ± 1.02 µM.
In the case of “3-(1,2-Dicarba-closo-dodecarboranyl)-7-methoxychroman-4-one [Compound 1i]”, the IC50 came to 25.4 ± 7.3 µM in the assay with MDA-MB-231 (setting [3]) and 38 ± 2.79 µM in the assay on PC-3 (setting [4]).
With “3-(1,2-Dicarba-closo-dodecarboranyl)-7-methoxychromane [Compound 1k]”, the IC50 with MDA-MB-231 (setting [3]) worked out at 35.3 ± 4.78 µM; in the assay on PC-3 (setting [4]), 35.5 ± 0.98 µM.
As for “3-(1,2-Dicarba-closo-dodecarboranyl)chromane-4,7-diol [Compound 1l]”, the results for the IC50 with MDA-MB-231 (setting [3]) and with PC-3 (setting [4]) were 17.9 ± 6.09 µM and 16.6 ± 1.89 µM, respectively.
“7-(Benzyloxy)-3-(1,2-dicarba-closo-dodecarboranyl)-4H-chromen-4-one [Compound 1c]”: the IC50 in the assay on MDA-MB-231 (setting [3]) is 65.3 ± 5.39 µM; in the assay on PC-3 (setting [4]), 72.4 ± 1.06 µM.
Take `COc1cccc2c1C(=O)c1c(O)c3c(c(O)c1C2=O)C[C@@](O)(C(=O)CO)C[C@@H]3O[C@H]1C[C@H](N)[C@H](O)[C@H](C)O1` [adriamycin]: the IC50 is 0.0267 ± 0.00082 µM in the assay on K562 (setting [6]) and 2.84 ± 1.06 µM in the assay on K562/ADR (Homo sapiens, K562/Adr). Further, in the assay with K562/ADR, the “RF (resistance factor)” value is 106.35.
As to `COc1ccc(-c2coc3cc(O)ccc3c2=O)cc1` [formononetin, reference compound], the IC50 with MDA-MB-231 (setting [7]) and with PC-3 (setting [8]) was greater than 100 µM each time.
Consider `O=c1c(-c2ccc(O)cc2)coc2cc(O)cc(O)c12` [genistein, reference compound], for which the IC50 amounted to 36.9 ± 2.81 µM in the assay on MDA-MB-231 (setting [7]) and 29.5 ± 8.74 µM in the assay on PC-3 (setting [8]).
As to `CC(=O)O[C@H]1C(=O)[C@@]2(C)[C@H]([C@H](OC(=O)c3ccccc3)[C@]3(O)C[C@H](OC(=O)[C@H](O)[C@@H](NC(=O)c4ccccc4)c4ccccc4)C(C)=C1C3(C)C)[C@]1(OC(C)=O)CO[C@@H]1C[C@@H]2O` [paclitaxel], the IC50 in the assay with K562 (setting [6]) was 0.00157 ± 0.0015 µM; with K562/ADR (Homo sapiens, K562/Adr), greater than 10 µM. In addition, the “RF (resistance factor)” value was greater than 6000 with K562/ADR and “over 6000” in the assay with K562/ADR (listed as PTX).
For `CCC1=C[C@@H]2CN(C1)Cc1c([nH]c3ccccc13)[C@@](C(=O)OC)(c1cc3c(cc1OC)N(C)[C@H]1[C@@](O)(C(=O)OC)[C@H](OC(C)=O)[C@]4(CC)C=CCN5CC[C@]31[C@@H]54)C2` [vinorelbine], the IC50 in the assay on K562 (setting [6]) was found to be 0.00157 ± 0.00112 µM; in the assay with K562/ADR (Homo sapiens, K562/Adr), 0.326 ± 0.0425 µM. Further, the “RF (resistance factor)” value with K562/ADR is reported as 230.86.
